Only some compounds are listed: those with a hit (about 4.8% of all), similar ones and a draw of the others.
CHOP UPR activ: apoptotic UPR (CHOP) activation | CHO-CHOP luciferase reporter, luminescence; percent of tunicamycin response over DMSO baseline | activation, % at 10 µM | 330,000 compounds, 0.34% hits;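 active means at 10 µM dose, activation of 40% or more, normalized to positive control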;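 further: 100% = tunicamycin at 10 µg/mL and 0% = DMSO alone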
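assay system = CHO CHOP reporter cells | amount = 500 CHO-CHOP cells per well | buffer or medium = F12 with 10% FBS | incubation = 16-18 h cell attachment, then 6 h compound exposure, 37 °C | detection = luminescence read with Steady-Glo | read-out = percent activation relative to tunicamycin control | controls = tunicamycin high control, DMSO low control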
Mdm2 MdmX PPI: inhibitors of human Mdm2/MdmX interaction; O15151+Q00987; SaOS-2 split-luciferase Mdm2/MdmX complementation, luminescence; inhibition, % at 8 µM; 330,000 compounds, 3% hits;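 active means inhibition of at least 50% at 8 µM in the primary screen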
Target sequence (O15151 whole entry, looked up): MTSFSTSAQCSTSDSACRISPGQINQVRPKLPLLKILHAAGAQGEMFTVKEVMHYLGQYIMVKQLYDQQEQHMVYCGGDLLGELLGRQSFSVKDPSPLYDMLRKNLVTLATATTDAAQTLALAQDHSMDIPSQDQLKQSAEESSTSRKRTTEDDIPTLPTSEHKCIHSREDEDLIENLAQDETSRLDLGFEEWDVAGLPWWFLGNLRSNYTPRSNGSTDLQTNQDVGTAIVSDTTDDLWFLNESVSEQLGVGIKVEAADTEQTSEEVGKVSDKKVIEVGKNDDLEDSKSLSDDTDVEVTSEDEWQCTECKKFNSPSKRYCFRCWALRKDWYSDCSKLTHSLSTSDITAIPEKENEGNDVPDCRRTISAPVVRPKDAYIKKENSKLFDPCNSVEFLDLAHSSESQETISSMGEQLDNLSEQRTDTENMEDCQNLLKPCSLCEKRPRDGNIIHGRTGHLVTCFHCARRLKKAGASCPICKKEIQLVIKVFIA
Target sequence (Q00987 whole entry, looked up): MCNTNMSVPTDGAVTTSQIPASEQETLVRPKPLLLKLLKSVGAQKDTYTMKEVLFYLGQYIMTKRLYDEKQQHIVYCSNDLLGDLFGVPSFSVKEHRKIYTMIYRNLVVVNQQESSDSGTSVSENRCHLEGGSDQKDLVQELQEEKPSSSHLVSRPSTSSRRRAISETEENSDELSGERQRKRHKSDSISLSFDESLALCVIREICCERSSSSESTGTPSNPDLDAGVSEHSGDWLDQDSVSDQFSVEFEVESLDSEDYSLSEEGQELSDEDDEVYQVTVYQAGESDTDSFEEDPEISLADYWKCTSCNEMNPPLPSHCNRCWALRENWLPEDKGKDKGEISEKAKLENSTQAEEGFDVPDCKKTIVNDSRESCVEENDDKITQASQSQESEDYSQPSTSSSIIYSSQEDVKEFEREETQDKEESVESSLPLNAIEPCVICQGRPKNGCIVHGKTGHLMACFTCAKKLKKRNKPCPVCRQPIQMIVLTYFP
XBP1 UPR activ: adaptive UPR (XBP1) activation; CHO-XBP1 luciferase reporter, IRE1-XBP1 UPR activation, luminescence; percent of tunicamycin response, DMSO as zero; AID 463104; 330,000 compounds, 0.33% hits; activation, % at 20 µM;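 active means versus positive control, 20 µM dose yields 30% or more activation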;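 further: 100% = tunicamycin at 10 µg/mL and 0% = DMSO only wells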
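Material: CHO-XBP1 cells stably carrying IRE1-XBP1-driven luciferase reporter | Medium: F12 with 10% serum | Compound dosing: 20 µM single concentration, DMSO 1% | Incubation: Overnight seeding at 37 °C, 6 h compound treatment at 37 °C | Detection: Steady-Glo luminescence read | Read-out basis: % activation of reporter signal versus tunicamycin and DMSO controls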
CSC inhib: blocks cancer stem cells; cancer stem cell-like cells viability, luminescence; inhibition, % at 7.5 µM; 300,000 compounds, 1.1% hits; AID 2717; in the data active means inhibition above about 75%; tested in HMLE shEcad cells
SKKanGAS inh: blocks kanamycin growth of S. pyogenes SKKanGAS strain. BacTiter-Glo, 6 h. inhibition, % at 7.5 µM. 300,000 compounds, 1.3% hits. AID 1662;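 active means mean replicate score, as percent of positive control median, at least 50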;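 further: strain carries kanamycin resistance gene driven by streptokinase promoter and grows in 40 µg/ml kanamycin; loss of luminescence reflects streptokinase promoter inhibition or plain growth inhibition; 0% = median of DMSO wells and 100% = positive control at its reference dose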
Beta cell apopt: beta cell apoptosis inhibition; INS-1E cytokine-induced death, ATP luminescence, 48 h; percent of positive-control rescue, neutral wells zero; protection from apoptosis, % (no concentration beside the values); 300,000 compounds, 0.8% hits;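 active means Every replicate reaches about 75%, or at least half do and their mean reaches it too, limit read from the data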;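 further: 0% = cytokine-treated negative control wells and 100% = positive control rescue; higher means more ATP so stronger rescue from cytokine killing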
Mdm2 MdmX conf: confirmation of human Mdm2/MdmX interaction inhibitors; shares compounds with Mdm2 MdmX PPI; Mdm2-MdmX binding, luminescent assay; inhibition, % at 8 µM; 10,000 compounds, 55% hits; in the data active means inhibition above about 40%
Full FLuc ctr: inhibits full-length luciferase, flagging false Mdm2/MdmX hits; inhibition, % at 8 µM; shares compounds with Mdm2 MdmX PPI; 6,200 compounds, 77% hits; SaOS-2 full-length luciferase counterscreen, luminescence;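 active means mean inhibition at 8 µM reaching about 37%, which flags the compound as non-specific, limit read from the data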;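 further: p53-null SaOS-2 cells with luciferase driven by a doxycycline-inducible promoter; compound on cells about two nights before reading with doxycycline added after day one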
Numbers without * were called inactive; nt = not tested or not shown.

SMILES	CHOP UPR activ	Mdm2 MdmX PPI	XBP1 UPR activ	CSC inhib	SKKanGAS inh	Beta cell apopt	Mdm2 MdmX conf	Full FLuc ctr
COc1ccc(C2C(C#N)=C(N)Oc3c2c(=O)oc2ccccc32)cc1Cn1cc([N+](=O)[O-])cn1 (stereo not given)	-1	6	-2	3	7	1	nt	nt
CC[C@H](C)[C@@H]1O[C@@]2(C=CC1C)CC1C[C@@H](CC=C(C)C(O[C@H]3CC(OC)C(O[C@H]4CC(OC)C(O)C(C)O4)C(C)O3)C(C)C=CC=C3CO[C@@H]4C(O)C(C)=C[C@@H](C(=O)O1)[C@]34O)O2 (stereo not given in full)	36	85*	50*	103*	nt	17	15	nt
Fc1ccc(C(OCCN2CCCC2)c2ccc(F)cc2)cc1	-1	-7	-1	nt	1	nt	nt	nt
CNC(=O)O/N=C(\C)Cc1nnn(-c2cc(C)on2)n1	-3	9	2	-2	1	-4	nt	nt
COC1=CC(=O)[C@]2(C=C1OC)OC[C@@H]1Oc3c(ccc4c3C=CC(C)(C)O4)C(=O)[C@@H]12	3	2	0	4	nt	126*	nt	nt
C=C1C(O)[C@@H]2O[C@]3(CC[C@H](/C=C/C(C)[C@@H]4CC(C)=CC5(O[C@H](C[C@@](C)(O)C(=O)O)CCC5O)O4)O3)CC[C@H]2O[C@@H]1C(O)CC(C)[C@H]1OC2(CCCCO2)CCC1C (stereo not given in full)	-3	98*	-4	nt	nt	85*	100*	0
CCC(=NCCO)c1c(O)n(-c2ccccc2)c(=O)[nH]c1=O	-1	8	2	-9	2	-1	nt	nt
CC(C)(O)[C@H]1O[C@H]2CC[C@@]3(C)[C@@](O)(CC[C@H]4Cc5c([nH]c6ccccc56)[C@@]43C)C2=CC1=O	1	62*	-7	16	7	4	50*	77*
CCCCS(=O)(=O)N1CCN(C(=N)N[N+](=O)[O-])CC1	-1	-12	-3	-8	3	2	nt	nt
CC(=O)O[C@@]12CO[C@@H]1C[C@H](OC1OCC(O)C(O)C1O)[C@@]1(C)C(=O)[C@H](O)C3=C(C)[C@@H](OC(=O)[C@H](O)[C@@H](NC(=O)c4ccccc4)c4ccccc4)C[C@@](O)([C@@H](OC(=O)c4ccccc4)C12)C3(C)C (stereo not given in full)	1	53*	-1	42	2	11	39	59*
CCn1c(O)c(/C=N/NC(=O)c2ccncc2)c(=O)[nH]c1=S	6	-24	-1	-1	11	1	nt	nt
CCCCn1c(O)c(/C=N/NC(=O)c2ccncc2)c(=O)[nH]c1=O	-1	-2	3	-28	33	-9	nt	nt
CCC(C)n1c(O)c(/C=N/NC(=O)c2ccncc2)c(=O)[nH]c1=S (stereo not given)	-1	3	0	17	91*	-2	nt	nt
COc1cccc(/C=C2\N=C(c3cncc(Br)c3)OC2=O)c1	1	12	0	1	-1	-11	nt	nt
CN1CCc2cc(O)cc3c2[C@H]1Cc1ccc(O)c(O)c1-3	-2	6	-6	0	-2	-3	nt	nt
COc1ccc2c3c1OC1C(=O)CC[C@@]4(O)[C@@H](C2)N(C)CC[C@]314 (stereo not given in full)	1	67*	-1	nt	nt	nt	53*	21
CCC1C2Cn3c(nc4ccccc43)C1N(C)O2 (stereo not given)	2	9	2	-5	3	3	nt	nt
CCc1nn(CC(=O)N2CCC3(CC2)OCCO3)c(=O)c2cc3ccccc3n12	-2	10	0	0	-2	-1	nt	nt
CCCCCCn1c(=O)c(C(=O)Nc2cnccn2)c(O)c2ccccc21	14	61*	4	41	64*	28	52*	46*
O=c1[nH]c(=S)n(C2CC2)c(O)c1/C=N/Nc1ccccc1	2	16	1	-2	6	-5	nt	nt
CC/C=C/CC(=O)N[C@@H](c1ccccc1)[C@@H](O)C(=O)O[C@H]1C[C@@]2(O)[C@@H](OC(=O)c3ccccc3)C3[C@](C)(C(=O)[C@H](OC(C)=O)C(=C1C)C2(C)C)[C@@H](O)C[C@H]1OC[C@@]31OC(C)=O (stereo not given in full)	1	69*	5	64	0	nt	67*	48*
O=P1(NCCCn2cc[n+](Cc3nc4ccccc4[nH]3)c2)C=C(c2ccccc2)OC(c2ccccc2)=C1	-1	2	0	-16	-13	-4	nt	nt
Cn1c(O)c(C=NCCc2c[nH]c3ccccc23)c(=O)n(C)c1=O	1	20	0	-1	0	0	nt	nt
COC(=O)C1=C(c2ccc(OC)c(OC)c2)C[C@@H]2CC[C@H]1N2C(=O)N1CCCC1	-4	29	-1	-2	nt	-3	nt	nt
Cc1ccccc1-n1c(/C=C/c2ccccn2)nc2ccccc2c1=O	3	58*	-1	15	-8	-2	35	67*
SMILES	CHOP UPR activ	Mdm2 MdmX PPI	XBP1 UPR activ	CSC inhib	SKKanGAS inh	Beta cell apopt	Mdm2 MdmX conf	Full FLuc ctr
C/C=C(\C)C(=O)OC1C(C)=C2C(C1OC(=O)CCCCC)C(C)(OC(C)=O)CC(OC(=O)CCC)C1(O)C2OC(=O)C1(C)O (stereo not given)	22	82*	61*	101*	31	107*	64*	24
O=c1c2ccccc2nc(/C=C/c2ccccc2)n1-c1ccccc1O	0	53*	4	90*	18	3	24	nt
Fc1ccc(C(OCCN2CCN(CCCc3ccccc3)CC2)c2ccc(F)cc2)cc1	6	83*	-4	98*	5	102*	59*	30
Cc1cccc(-n2c(O)c(C=NCc3cccnc3)c(=O)[nH]c2=O)c1C	-3	9	-2	-1	-8	1	nt	nt
CC(=O)O[C@@]12CO[C@@H]1C[C@@H](O)[C@@]1(C)C(=O)[C@H](O)C3=C(C)[C@@H](OC(=O)[C@H](O)[C@@H](NC(=O)c4ccccc4)c4ccccc4)C[C@@](O)([C@@H](OC(=O)c4ccccc4)C12)C3(C)C (stereo not given in full)	-1	51*	-2	-2	12	3	61*	48*
CCOC(=O)Cc1csc(NC(=O)c2c(O)c3ccccc3n(CCC(C)C)c2=O)n1	12	10	-2	17	68*	-5	nt	nt
CC(C)NC(=O)c1ccc(N2CC3CC(C2)c2cccc(=O)n2C3)c([N+](=O)[O-])c1 (stereo not given)	-2	5	-2	5	-3	-6	nt	nt
